Hits are enriched below; roughly 1.3% of the tested compounds scored in any of these assays.
Hep lipid drop = hepatic lipid droplet formation modulation; AML12 mouse hepatocytes, oleate lipid droplets, BODIPY imaging; inhibition, % at 6.5 µM; 0.4% of 240,000 active; AID 1656;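 active = lipid droplet intensity inhibited by at least 50%, with more than 500 cells counted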
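Test system: AML12 hepatocytes (mouse); reagent: oleate loading, 100 µM; dosing: one dose, 6.5 µM compound; incubation: overnight exposure; signal: fluorescence imaging, 20x objective, two fields per well; read-out basis: % inhibition of corrected integrated BODIPY droplet signal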
core dimer inh = HCV core protein dimerization inhibition; AID 1899; inhibition, % at 5 µM; 0.33% of 300,000 active; TR-FRET GST/Flag-core106 dimerization, 1536-well;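 active = inhibition above the mean of all tested compounds plus 3 SD, set per screening campaign, cut at about 45% in these data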
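Assay system: GST-tagged and Flag-tagged HCV core protein residues 1-106 / Times: compound-protein-antibody incubation 4 h at 22.5 °C / Signal: time-resolved FRET, ex 340 nm, em 617 and 671 nm / Evaluation: % inhibition based on acceptor/donor emission ratio / Benchmarks: wells lacking GST-core106 and wells with excess unlabelled core106 / Repeats: singlicate, one well per compound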
Tb MetRS inh = blocks T. brucei methionyl-tRNA synthetase activity; purified T. brucei MetRS, ATP depletion, Kinase-Glo luminescence; inhibition, % at 11.9 µM; 0.4% of 360,000 active;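 active = inhibition above a per-plate cutoff of the control wells' mean inhibition plus 3 SD, cut at about 5.5% in these data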;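 also: 0% = DMSO wells median and 100% = median of wells with control inhibitor compound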
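Dosing: 11.9 µM compound single dose, 0.9% DMSO; Assay system: purified T. brucei MetRS enzyme; Measured by: Kinase-Glo luciferase luminescence reporting remaining unconsumed ATP; Schedule: 15 min plus 2 h at 25 °C.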
HCV NS3 hel inh = HCV NS3 helicase inhibition | NS3 helicase DNA unwinding, Cy5 molecular beacon fluorescence | inhibition, % at 10.9 µM | 0.56% of 290,000 active;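 active = inhibition above the mean of all tested compounds plus 3 SD, set per campaign, cut at about 35% in these data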;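 also: 0% = DMSO wells and 100% = thioflavine S control wells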
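test system = hepatitis C virus NS3 helicase domain fragment enzyme | reagent = annealed dual-labelled DNA beacon duplex, ATP-started | times = 1 h at 25 °C | detection = Cy5 fluorescence, 0 and 60 min reads | read-out basis = percent inhibition from t60/t0 fluorescence ratio | control set = DMSO and thioflavine S | replication = one well per compound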
Active calls of the source: *.

Screening Cc1ccc(-c2cnc(C(O)c3ccc(Cl)c(F)c3)[nH]2)cc1 (stereo not drawn) returned Tb MetRS inh 1.0.
`Cc1cccc(C)c1NC(=O)C(c1ccc(C(F)(F)F)cc1)n1c(=O)c(-c2ccccc2)nc2ccccc21` (stereo not drawn) gave Tb MetRS inh -0.2.
Cc1[nH]c2ccccc2c1/C=N/NC(=O)c1cccc([N+](=O)[O-])c1 was read as Hep lipid drop -3.9, core dimer inh -7.6, Tb MetRS inh 1.1 and HCV NS3 hel inh -6.5.
O=C(Nc1ccccc1)c1cc2n(n1)C(C(F)(F)F)CC(C1CC1)N2 (stereo not drawn) was read as Hep lipid drop -8.0, core dimer inh -9.4, Tb MetRS inh -0.1 and HCV NS3 hel inh 0.8.
COc1ccc(/C=N/NS(=O)(=O)c2ccc(F)cc2)cc1COc1cc(F)ccc1[N+](=O)[O-] was read as Hep lipid drop -12.9, core dimer inh 48.5*, Tb MetRS inh 0.2 and HCV NS3 hel inh -0.8.
Cc1cccc(-n2nc3c(c2NC(=O)c2ccco2)CSC3)c1C was read as Hep lipid drop -2.5, core dimer inh 49.4*, Tb MetRS inh -0.2 and HCV NS3 hel inh 5.6.
For Cc1cc(S(=O)(=O)N2CCCc3ccccc32)ccc1-n1cnnn1 the results were Hep lipid drop -0.5, core dimer inh -1.5, Tb MetRS inh 0.0 and HCV NS3 hel inh -13.1.
`Clc1ccc(Cn2c(/C=C/c3ccco3)nc3ccccc32)cc1` gave Hep lipid drop 3.5, core dimer inh 58.2*, Tb MetRS inh -0.3 and HCV NS3 hel inh 23.1.
COc1cccc(C(C)NC(=O)Cc2cccs2)c1 (stereo not drawn) was read as Hep lipid drop 6.9, core dimer inh 6.2, Tb MetRS inh -0.2 and HCV NS3 hel inh 3.4.
COc1cc(CNCCN2CCOCC2)ccc1OCc1cccc(Cl)c1 was read as Hep lipid drop -12.1, core dimer inh -2.3, Tb MetRS inh -0.4 and HCV NS3 hel inh -4.8.
`COC(=O)c1ccc2c(c1)C(C)(C)C(/C=C/c1ccc(O)cc1)=[N+]2C` gave Hep lipid drop 119.4*, core dimer inh 4.8, Tb MetRS inh -1.1 and HCV NS3 hel inh -5.6.
`C=C(C)C(=O)Nc1cccc(C2=NOC3(C2)C[C@@H](C(N)=O)N(C(=O)[C@H]2CCC(=O)N2)C3)c1` (stereo partly drawn) gave core dimer inh 81.1* and Tb MetRS inh -0.3.
Screening C/C=C/C=C/C(=O)Nc1cccc(C2=NOC3(C2)C[C@H](C(N)=O)N(C(=O)CC(c2ccccc2)c2ccccc2)C3)c1 (stereo partly drawn) returned Hep lipid drop -4.9 and core dimer inh 47.9*.
N#Cc1c(NC(=O)/C=C/C(=O)O)sc2c1CCN(Cc1ccccc1)C2 was read as Hep lipid drop 8.6, core dimer inh 69.1*, Tb MetRS inh -0.2 and HCV NS3 hel inh 25.5.
Screening COC(=O)CCCC1=CC2=CC(=O)C(C)(OC(=O)C3CCCC3)C(=O)C2=CO1 (stereo not drawn) returned core dimer inh 63.8*.
For CCN(CC)S(=O)(=O)c1ccc(N2CC(C(=O)N3Cc4ccccc4CC3C(N)=O)CC2=O)cc1 (stereo not drawn) the results were Tb MetRS inh 0.0.
`Cc1ccc(NC2=C/C(=N\S(=O)(=O)c3cccs3)c3ccccc3C2=O)c(C)c1` gave Hep lipid drop inconclusive, core dimer inh 51.9*, Tb MetRS inh 1.2 and HCV NS3 hel inh -7.5.
N#Cc1ccc(CSc2nnc(NC(=O)C3CC(=O)N(c4ccc5c(c4)OCCO5)C3)s2)cc1 (stereo not drawn) was read as Hep lipid drop 15.1, core dimer inh 64.3*, Tb MetRS inh -0.7 and HCV NS3 hel inh 25.2.
`CSc1nc(N(C)CCO)c2sc3nc(-c4ccco4)c4c(c3c2n1)CCC4` gave core dimer inh 80.3*, Tb MetRS inh 0.0 and HCV NS3 hel inh 19.4.
Screening Cc1cc(C(=O)N/N=C2\CC(=O)c3ccccc32)c(C)n1-c1ccc(F)cc1 returned Hep lipid drop 27.1, core dimer inh 71.4*, Tb MetRS inh -1.4 and HCV NS3 hel inh 21.0.
`CN(c1ccccc1)S(=O)(=O)c1cccc(NC(=O)CN2CCCc3ccccc32)c1` gave Hep lipid drop -21.9, core dimer inh 6.0, Tb MetRS inh -0.4 and HCV NS3 hel inh -38.8.
CCOC(=O)c1c(-c2ccco2)csc1NC(=O)CSc1nnc(N)s1 was read as core dimer inh 48.4*, Tb MetRS inh -0.5 and HCV NS3 hel inh 31.6.
O=C(CN(C(=O)CCC(=O)Nc1ccccn1)C1CCCC1)NCc1ccccc1 was read as Hep lipid drop 8.0, core dimer inh 10.3, Tb MetRS inh -0.7 and HCV NS3 hel inh 0.6.
`CC(C)c1ccc(-c2nn(-c3ccccc3)cc2C2C(C#N)=C(N)OC3=C2C(=O)CC(C)(C)C3)cc1` (stereo not drawn) gave core dimer inh 48.0*, Tb MetRS inh 0.2 and HCV NS3 hel inh 30.5.
Screening Cc1cccc2sc(NC(=O)C3CCN(S(=O)(=O)c4cc([N+](=O)[O-])ccc4Cl)CC3)nc12 returned Hep lipid drop 44.8, core dimer inh 48.5*, Tb MetRS inh -1.0 and HCV NS3 hel inh -0.1.
`CCCCN(C(=O)c1cccc(-n2cccc2)c1)c1c(N)n(Cc2ccccc2)c(=O)[nH]c1=O` gave core dimer inh 47.6* and Tb MetRS inh 0.2.
`O=C(c1cnccn1)N1CCc2ccccc2C1` gave Hep lipid drop 9.3, core dimer inh 2.6, Tb MetRS inh 0.2 and HCV NS3 hel inh -4.5.
For CCOc1ccc(CCNC(=O)C2CCN(S(=O)(=O)CC)CC2)cc1OCC the results were core dimer inh -7.0, Tb MetRS inh -0.4 and HCV NS3 hel inh -6.0.
For CCN(CC)CCNc1ccnc2cc(Cl)ccc12 the results were Hep lipid drop 8.1, core dimer inh -3.8, Tb MetRS inh -0.1 and HCV NS3 hel inh 18.1.
`COc1ccc2[nH]c(=O)c(CN(C3CCCCC3)C(c3nnnn3Cc3ccco3)C(C)C)cc2c1` (stereo not drawn) gave core dimer inh 69.5*, Tb MetRS inh 0.2 and HCV NS3 hel inh 32.4.
`CCOc1ccc(CCNC(=O)CSc2nn(-c3ccc(C)c(Cl)c3)c(=S)s2)cc1OCC` gave Hep lipid drop 69.7*, core dimer inh 3.0, Tb MetRS inh -0.4 and HCV NS3 hel inh -8.3.
For Cc1sc2nc(C)n(/N=C/c3ccc(O)cc3O)c(=O)c2c1C the results were Hep lipid drop -13.1, core dimer inh 3.8, Tb MetRS inh -0.7 and HCV NS3 hel inh 3.8.
Screening Cc1cc(C(=O)N2CCc3c([nH]c4ccccc34)C2c2cccc(Cl)c2)nn1C (stereo not drawn) returned Hep lipid drop 67.2*, core dimer inh 6.7, Tb MetRS inh 1.5 and HCV NS3 hel inh -1.2.
For CC1CCCN(C(=O)Cc2cccc3ccccc23)C1 (stereo not drawn) the results were Hep lipid drop -1.2, core dimer inh -9.2, Tb MetRS inh -0.3 and HCV NS3 hel inh 12.9.
For Cc1ccccc1NC(=O)COC(=O)COc1ccc2ccc(=O)oc2c1 the results were Tb MetRS inh 0.2.
